ChEMBL document CHEMBL3124843, “Synthesis, cytostatic, antimicrobial, and anti-HCV activity of 6-substituted 7-(het)aryl-7-deazapurine ribonucleosides” (J Med Chem, 2014)
The source made the active and inactive calls. No rule for the calls is given here.

Key:
Enterococcus faecalis = experiment: Antibacterial activity against Enterococcus faecalis CCM 4224 after 24 hrs; format: functional, organism-based
Candida parapsilosis = experiment: Antifungal activity against Candida parapsilosis after 48 hrs; format: functional, organism-based
CCRF-CEM [1] = experiment: Mitotic arrest in human CCRF-CEM cells assessed as pH3Ser10-positive cells at IC50 after 24 hrs by propidium iodide staining-based flow cytometric analysis (reference value: 1.4%); format: functional
Pichia kudriavzevii = experiment: Antifungal activity against Candida crusei after 48 hrs; format: functional, organism-based
Escherichia coli [2] = experiment: Antibacterial activity against Escherichia coli CCM 3954 after 24 hrs; format: functional, organism-based
Candida albicans = experiment: Antifungal activity against Candida albicans after 48 hrs; format: functional, organism-based
CCRF-CEM [3] = experiment: Cell cycle arrest in human CCRF-CEM cells assessed as accumulation at sub-G1 phase at IC50 after 24 hrs by propidium iodide staining-based flow cytometric analysis (reference value: 9.6%); format: functional
CCRF-CEM [4] = experiment: Cytostatic activity against human CCRF-CEM cells after 72 hrs by MTT assay; format: functional, cell-based
How it was run: (§1)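 IC50 is the concentration that cuts cell growth by 50%, read by quantitative metabolic MTT staining after a 3-day treatment. The resistant sublines were made by raising the concentration of the cytotoxic drug step by step. CEM-DNR-bulk (daunorubicin-selected) stably overexpresses mrp-1. K562-TAX (paclitaxel-selected) expresses only mdr-1. HCT116p53−/− carries null p53 alleles. BJ and MRC-5 are nonmalignant fibroblasts.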

K562 [5] = experiment: Cytostatic activity against paclitaxel-resistant human K562 cells after 72 hrs by MTT assay; format: functional, cell-based; conditions: K562, 72 h; how it was run: as §1
Escherichia coli [6] = experiment: Antibacterial activity against multi-resistant Escherichia coli C/16702 after 24 hrs; format: functional, organism-based
HepG2 = experiment: Antiproliferative activity against human HepG2 cells after 72 hrs by XTT assay; format: functional, cell-based; conditions: HepG2, 72 h
Pseudomonas aeruginosa [7] = experiment: Antibacterial activity against multi-resistant Pseudomonas aeruginosa A/16575 after 24 hrs; format: functional, organism-based
[8] = Cytotoxicity against human HuH7 cells infected with Hepatitis C virus subtype 2a; format: cell-based, Huh-7
K562 [9] = experiment: Cytostatic activity against human K562 cells after 72 hrs by MTT assay; format: functional, cell-based; conditions: K562, 72 h; how it was run: as §1
CCRF-CEM [10] = experiment: Inhibition of RNA synthesis in human CCRF-CEM cells assessed as BrU-positive cells at IC50 after 24 hrs by propidium iodide staining-based flow cytometric analysis (reference value: 43.3%); format: functional; set-up: scale not given: the % may be the effect or the level left
HCT-116 [11] = experiment: Cytostatic activity against p53-deficient human HCT116 cells after 72 hrs by MTT assay; format: functional, cell-based; conditions: HCT-116, 72 h; how it was run: as §1
Hepatitis C virus [12] = experiment: Antiviral activity against Hepatitis C virus subtype 1b infected in human HuH7 cells; format: functional, organism-based, Hepacivirus hominis; conditions: genotype 1b, Huh-7
[13] = Cytostatic activity against human CEM-DNR-bulk cells after 72 hrs by MTT assay; format: functional, cell-based; how it was run: as §1
Candida tropicalis = experiment: Antifungal activity against Candida tropicalis after 48 hrs; format: functional, organism-based
Pseudomonas aeruginosa [14] = experiment: Antibacterial activity against Pseudomonas aeruginosa CCM 3955 after 24 hrs; format: functional, organism-based
[15] = Antiproliferative activity against human HeLaS3 cells after 72 hrs by XTT assay; format: functional, cell-based; conditions: HeLa S3, 72 h
How it was run: (§2)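 Antiproliferative test on HL-60 promyelocytic leukemia and HeLa S3 cervical carcinoma cells growing in liquid suspension.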

[16] = system: Staphylococcus haemolyticus; experiment: Antibacterial activity against methicillin-resistant Staphylococcus haemolyticus A/16568 after 24 hrs; format: functional, organism-based
[17] = Cytotoxicity against human HuH7 cells infected with Hepatitis C virus subtype 1b; format: cell-based, Huh-7
Staphylococcus aureus [18] = experiment: Antibacterial activity against Staphylococcus aureus CCM 3953 after 24 hrs; format: functional, organism-based
HCT-116 [19] = experiment: Cytostatic activity against human HCT116 cells after 72 hrs by MTT assay; format: functional, cell-based; conditions: HCT-116, 72 h; how it was run: as §1
MRC5 = experiment: Cytostatic activity against human MRC5 cells after 72 hrs by MTT assay; format: ADME, cell-based; conditions: MRC5, 72 h; how it was run: as §1
A549 = experiment: Cytostatic activity against human A549 cells after 72 hrs by MTT assay; format: functional, cell-based; conditions: A549, 72 h; how it was run: as §1
Hepatitis C virus [20] = experiment: Antiviral activity against Hepatitis C virus subtype 2a infected in human HuH7 cells; format: functional, organism-based, Hepacivirus hominis; conditions: genotype 2a, Huh-7
Staphylococcus aureus [21] = experiment: Antibacterial activity against methicillin-resistant Staphylococcus aureus MRSA 4591 after 24 hrs; format: functional, organism-based
HL-60 = experiment: Antiproliferative activity against human HL60 cells after 72 hrs by XTT assay; format: functional, cell-based; conditions: HL-60, 72 h; how it was run: as §2
BJ = experiment: Cytostatic activity against human BJ cells after 72 hrs by MTT assay; format: ADME, cell-based; how it was run: as §1

SMILES | Activity (Enterococcus faecalis) | Activity (Candida parapsilosis) | Activity (Pichia kudriavzevii) | Activity (Escherichia coli [2]) | Activity (Candida albicans) | IC50 (CCRF-CEM [4]) | IC50 (K562 [5]) | Activity (Escherichia coli [6]) | IC50 (HepG2) | Activity (Pseudomonas aeruginosa [7]) | CC50 [8] | IC50 (K562 [9]) | IC50 (HCT-116 [11]) | EC50 (Hepatitis C virus [12]) | IC50 [13] | Activity (Candida tropicalis) | Activity (Pseudomonas aeruginosa [14]) | IC50 [15] | Activity [16] | CC50 [17] | further results
COc1ncnc2c1c(-c1ccoc1)cn2[C@@H]1O[C@H](CO)[C@@H](O)[C@H]1O | inactive | inactive | inactive | inactive | inactive | 0.11 µM | 2.82 µM | inactive | 0.29 µM | inactive | > 44 µM | 0.19 µM | 0.13 µM | 0.33 µM | > 20 µM | inactive | inactive | 1.79 µM | inactive | > 44 µM | Activity (CCRF-CEM [1]): 1.6%; Activity (CCRF-CEM [3]): 8.5%; Activity (CCRF-CEM [10]): 0.7%; Activity (Staphylococcus aureus [18]): inactive; IC50 (HCT-116 [19]): 0.11 µM; IC50 (MRC5): 29.4 µM; IC50 (A549): 1.16 µM; EC50 (Hepatitis C virus [20]): 8.28 µM; Activity (Staphylococcus aureus [21]): inactive; IC50 (HL-60): 0.15 µM; IC50 (BJ): 28.8 µM
CNc1ncnc2c1c(-c1ccco1)cn2[C@@H]1O[C@H](CO)[C@@H](O)[C@H]1O | inactive | inactive | inactive | inactive | inactive | 0.18 µM | 15.1 µM | inactive | 0.85 µM | inactive | > 44 µM | 0.22 µM | 0.44 µM | 0.06 µM | > 20 µM | inactive | inactive | 5 µM | inactive | > 44 µM | Activity (CCRF-CEM [1]): 1.4%; Activity (CCRF-CEM [10]): 1%; Activity (Staphylococcus aureus [18]): inactive; IC50 (HCT-116 [19]): 0.23 µM; IC50 (MRC5): 90.8 µM; IC50 (A549): 2.57 µM; EC50 (Hepatitis C virus [20]): 0.14 µM; Activity (Staphylococcus aureus [21]): inactive; IC50 (HL-60): 0.62 µM; IC50 (BJ): 5.04 µM
COc1ncnc2c1c(-c1ccco1)cn2[C@@H]1O[C@H](CO)[C@@H](O)[C@H]1O | inactive | inactive | inactive | inactive | inactive | 0.02 µM | 0.38 µM | inactive | 0.3 µM | inactive | > 44 µM | 0.06 µM | 0.04 µM | 0.02 µM | 0.16 µM | inactive | inactive | 1.02 µM | inactive | > 44 µM | Activity (CCRF-CEM [1]): 1.4%; Activity (CCRF-CEM [3]): 6.8%; Activity (Staphylococcus aureus [18]): inactive; IC50 (HCT-116 [19]): 0.04 µM; IC50 (MRC5): 1.7 µM; IC50 (A549): 0.03 µM; EC50 (Hepatitis C virus [20]): 0.03 µM; Activity (Staphylococcus aureus [21]): inactive; IC50 (HL-60): 0.1 µM; IC50 (BJ): 0.43 µM
C#Cc1cn([C@@H]2O[C@H](CO)[C@@H](O)[C@H]2O)c2nc(N)nc(OC)c12 | inactive | inactive | inactive | inactive | inactive | > 100 µM | > 20 µM | inactive | > 20 µM | inactive | > 44 µM | > 20 µM | > 20 µM | > 44 µM | > 20 µM | inactive | inactive | > 20 µM | inactive | > 44 µM | Activity (Staphylococcus aureus [18]): inactive; IC50 (HCT-116 [19]): > 20 µM; IC50 (MRC5): > 100 µM; IC50 (A549): > 100 µM; EC50 (Hepatitis C virus [20]): > 44 µM; Activity (Staphylococcus aureus [21]): inactive; IC50 (HL-60): > 20 µM; IC50 (BJ): > 100 µM
COc1nc(N)nc2c1c(-c1ccccc1)cn2[C@@H]1O[C@H](CO)[C@@H](O)[C@H]1O | inactive | inactive | inactive | inactive | inactive | > 20 µM | > 20 µM | inactive | > 20 µM | inactive | > 44 µM | > 20 µM | > 20 µM | > 44 µM | > 20 µM | inactive | inactive | > 20 µM | inactive | > 44 µM | Activity (Staphylococcus aureus [18]): inactive; IC50 (HCT-116 [19]): > 20 µM; IC50 (MRC5): > 100 µM; IC50 (A549): > 20 µM; EC50 (Hepatitis C virus [20]): > 44 µM; Activity (Staphylococcus aureus [21]): inactive; IC50 (HL-60): > 20 µM; IC50 (BJ): > 100 µM
Cc1nc(N)c2ccn([C@@H]3O[C@H](CO)[C@@H](O)[C@H]3O)c2n1 | inactive | inactive | inactive | inactive | inactive | > 20 µM | > 20 µM | inactive | > 20 µM | inactive | > 44 µM | > 20 µM | > 20 µM | > 44 µM | > 20 µM | inactive | inactive | > 20 µM | inactive | > 44 µM | Activity (Staphylococcus aureus [18]): inactive; IC50 (HCT-116 [19]): > 20 µM; IC50 (MRC5): > 100 µM; IC50 (A549): > 100 µM; EC50 (Hepatitis C virus [20]): > 44 µM; Activity (Staphylococcus aureus [21]): inactive; IC50 (HL-60): > 20 µM; IC50 (BJ): > 100 µM
CSc1ncnc2c1c(-c1cccs1)cn2[C@@H]1O[C@H](CO)[C@@H](O)[C@H]1O | inactive | inactive | inactive | inactive | inactive | > 20 µM | > 20 µM | inactive | > 20 µM | inactive | > 44 µM | 11.6 µM | > 20 µM | 5.42 µM | > 20 µM | inactive | inactive | 1.96 µM | inactive | > 44 µM | Activity (Staphylococcus aureus [18]): inactive; IC50 (HCT-116 [19]): > 20 µM; IC50 (MRC5): > 100 µM; IC50 (A549): > 20 µM; EC50 (Hepatitis C virus [20]): > 44 µM; Activity (Staphylococcus aureus [21]): inactive; IC50 (HL-60): 1.13 µM; IC50 (BJ): 96.9 µM
Nc1nc2c(c(-c3ccoc3)cn2[C@@H]2O[C@H](CO)[C@@H](O)[C@H]2O)c(=O)[nH]1 | inactive | inactive | inactive | inactive | inactive | 17.9 µM | 12.5 µM | inactive | > 20 µM | inactive | > 44 µM | 19.6 µM | 17.6 µM | 25.7 µM | 15 µM | inactive | inactive | 10.7 µM | inactive | > 44 µM | Activity (Staphylococcus aureus [18]): inactive; IC50 (HCT-116 [19]): 14.2 µM; IC50 (MRC5): 86.1 µM; IC50 (A549): > 20 µM; EC50 (Hepatitis C virus [20]): 40.7 µM; Activity (Staphylococcus aureus [21]): inactive; IC50 (HL-60): > 15 µM; IC50 (BJ): 21.5 µM
